Test results published in ChEMBL document CHEMBL1128210, “Structure-activity relationship of omeprazole and analogues as Helicobacter pylori urease inhibitors” (J Med Chem, 1995).

Columns and labels:
[1] = Relative retention time of the compound; assay type: ADME
[2] = Half life at pH 7 is a measure of the rate by which the compound is converted to the active species; assay type: ADME; details: buffer
[3] = pKa value of the compound (pyridine ring substitutions dependent); assay type: physicochemical; details: read-out: pKapy
[4] = pKa value of the compound (benzimidazole ring substitutions dependent); assay type: physicochemical; details: read-out: pKabz
[5] = test system: Helicobacter pylori; test: Urease activity in wild type H pylori, CCUG 15818, at 100 uM
How it was run: (§1)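 CCUG 15818 grown 3 days at 37 °C microaerophilic on Columbia blood agar, washed three times in PBS at assay pH, set to A560 0.3. Cells preincubated with compound (MeOH or DMSO, ≤1% solvent) for 30 min at 37 °C, then mixed 1:1 with 200 mM urea for 10 min. Ammonia read by nitroprusside-catalysed phenol–hypochlorite at A650 against (NH4)2SO4. Compound colour blank subtracted; expressed as % of control.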

[6] = test system: Helicobacter pylori; test: Urease activity was determined in wild type-H pylori, CCUG 15818, at a concentration of 1 uM; how it was run: as §1
[7] = test system: Helicobacter pylori; test: Urease activity in H pylori, CCUG 15818, at 10 uM; how it was run: as §1
[8] = test system: Helicobacter pylori; test: Urease activity was determined in wild type-H pylori, CCUG 15818, at a concentration of 10 uM at pH 6
[9] = test system: Helicobacter pylori; test: Urease activity was determined in wild type-H pylori, CCUG 15818, at a concentration of 1 uM at pH 6
[10] = test system: Helicobacter pylori; test: Urease activity was determined in wild type-H pylori, CCUG 15818, at a concentration of 100 uM at pH 6
[11] = pKa value of the compound (pyridine ring substitutions dependent) at pH 6; assay type: physicochemical; details: read-out: pKapy
[12] = Relative retention time at pH 6; assay type: ADME; details: buffer
[13] = Half life at pH 6 is a measure of the rate by which the compound is converted to the active species.; details: buffer
[14] = pKa value of the compound (benzimidazole ring substitutions dependent) at pH 6; assay type: physicochemical; details: read-out: pKabz
[15] = test system: Helicobacter pylori; test: Urease activity was determined in wild type-H pylori, CCUG 15818 in the presence of beta mercaptoethanol at a concentration of 100 uM
How it was run: (§2)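 Intact CCUG 15818 cells (A560 0.3, washed in PBS) preincubated 30 min at 37 °C with compound at 1, 10 or 100 μM plus 100 μM β-mercaptoethanol. Urea was then added 1:1 from a 200 mM solution. After 10 min, ammonia was measured by indophenol (phenol–hypochlorite/nitroprusside) absorbance at 650 nm and expressed as % of control.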

[16] = test system: Helicobacter pylori; test: Urease activity was determined in wild type-H pylori, CCUG 15818 in the presence of beta mercaptoethanol at a concentration of 1 uM; how it was run: as §2
[17] = test system: Helicobacter pylori; test: Urease activity was determined in wild type-H pylori, CCUG 15818 in the presence of beta mercaptoethanol at a concentration of 10 uM; how it was run: as §2
[18] = test system: Helicobacter pylori; test: Urease activity was determined in wild type-H pylori, CCUG 15818, at a concentration of 1 nM
How it was run: (§3)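 Washed whole cells grown 3 days at 37 °C under microaerophilic conditions, resuspended in PBS at assay pH to A560 = 0.3. Compound (in MeOH or DMSO, ≤1% solvent) preincubated 30 min at 37 °C with shaking. 200 mM urea added 1:1; stopped after 10 min with phenol–nitroprusside/hypochlorite reagents, 15 min colour, A650 vs (NH4)2SO4 standard; percent of control.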

[19] = test system: Helicobacter pylori; test: Urease activity was determined in wild type-H pylori, CCUG 15818, at a concentration of 100 nM; how it was run: as §3
[20] = test system: Helicobacter pylori; test: Urease activity was determined in wild type-H pylori, CCUG 15818, at a concentration of 10 nM; how it was run: as §3

Row | SMILES | Log k'o [1] | half-life [2] [h] | pKa [3] | pKa [4] | Urease activity (% of control) [5] [%] | Urease activity (% of control) [6] [%] | Urease activity (% of control) [7] [%] | other results
1 | COc1ccnc(C[S+]([O-])c2nc3cc(F)c(F)cc3[nH]2)c1OC (configuration not stated) | 0.6 | 69 | 3.6 | 7.8 | – | – | – | –
2 | COc1ccc2[nH]c([S+]([O-])Cc3nccc(OC(C)C)c3C)nc2c1 (configuration not stated) | 1.22 | 1.5 | 5.1 | 8.9 | 0 | 86 | 35 | –
3 | Cc1c(OCC(F)(F)F)ccnc1C[S+]([O-])c1nc2ccccc2[nH]1 (configuration not stated) [LANSOPRAZOLE] | 1.1 | 13 | 3.9 | 8.7 | 29 | 105 | 103 | –
4 | Cc1cc(C)c(C[S+]([O-])c2nc3cc(Cl)ccc3[nH]2)nc1C (configuration not stated) | – | – | – | – | 164 | 97 | 105 | –
5 | COc1ccc2[nH]c(SCc3ncc(C)c(OC)c3C)nc2c1 | – | – | – | – | 99 | 109 | 101 | –
6 | COc1ccnc(C[S+]([O-])c2nc3c(F)cc(F)cc3[nH]2)c1 (configuration not stated) | 0.09 | 32 | 4.1 | 7.6 | 80 | 106 | 89 | –
7 | COc1ccnc(C[S+]([O-])c2nc3c(F)cccc3[nH]2)c1 (configuration not stated) | 0.26 | 23 | 4.4 | 7.5 | 58 | 93 | 95 | –
8 | COc1ccnc(C[S+]([O-])c2nc3cc(CO)ccc3[nH]2)c1C (configuration not stated) | 0.18 | 1 | 4.7 | 8.6 | 32 | 72 | 38 | –
9 | CCOc1ccnc(C[S+]([O-])c2nc3ccccc3[nH]2)c1C (configuration not stated) | 0.92 | 0.9 | 4.9 | 8.8 | 8 | 76 | 38 | –
10 | COc1ccc2[nH]c([S+]([O-])Cc3ncc(C)c(OC)c3C)nc2c1 (configuration not stated) [OMEPRAZOLE] | 0.83 | 23 | 4 | 8.7 | 64 | 109 | 96 | Control [8]: 88%; Control [9]: 115%; Control [10]: 28%; pKa [11]: 4; Log k'o [12]: 0.83; half-life [13]: 0.917 h; pKa [14]: 8.7
11 | COc1ccnc(C[S+]([O-])c2nc3cc(C(C)(C)C)ccc3[nH]2)c1C (configuration not stated) | 1.55 | 1 | 4.8 | 9.1 | 1 | – | 42 | Control [15]: 106%; Control [16]: 105%; Control [17]: 95%
12 | NP(N)(=O)NC(=O)c1ccc(F)cc1 | – | – | – | – | – | – | – | Control [18]: 80%; Control [19]: 0%; Control [20]: 10%
13 | COc1c(OCC2CC2)ccnc1C[S+]([O-])c1nc2cc(F)ccc2[nH]1 (configuration not stated) | 1.16 | 50 | 3.8 | 8.4 | 84 | 104 | 94 | –
14 | COc1ccnc(C[S+]([O-])c2nc3cc4c(cc3[nH]2)CCC4)c1C (configuration not stated) | 1.21 | 1.17 | 4.9 | 9.4 | 0 | 36 | 35 | –
